Measured values reported in article PMC2193291 (The Journal of Experimental Medicine, 2000).
Where two headings read alike, the source gives them in different places.

What was measured:
[1] = molecular target: Human cRaf-1 C1 ZiF domain (Homo sapiens, UniProt P04049); test: Retinoid binding by quenching of intrinsic protein
cRaf = cRaf (Homo sapiens, UniProt P04049); format: cell-based
Outline: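 COS-7 cells transfected with Flag-cRaf by calcium phosphate, kept 2 d in serum-free phenol-red-free DME, then given retinoids and/or scavengers (100 mM sodium azide, 1 mM N-acetylcysteine). UVB-irradiated at 400 μw/cm2 and incubated at 37°C for set times. Flag-Raf pulled down with anti-Flag M2 and washed in 0.5 M NaCl. Kinase reaction: 200 ng His-MEK(K97M), 60 μM ATP plus [γ-32P]ATP, 20 min, 30°C.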

[2] = molecular target: T1, Human PKCμ C1B ZiF domain (Homo sapiens, UniProt Q15139); test: Retinol binding by trp fluorescence quench, Gst fusion protein
T1 sequence (Q15139 270-320 limits assumed): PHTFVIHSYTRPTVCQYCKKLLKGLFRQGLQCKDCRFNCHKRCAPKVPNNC
Outline: (§1)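 Gst-ZiF fusions expressed in E. coli BL21/DE3 and purified on glutathione-agarose to >90%. Constructs: Drosophila C1A aa 40–101; C1B aa 105–261 plus trp 262; Vav aa 464–518 plus trp 519. Protein at 250 nM in helium-degassed PBS, titrated stepwise with all-trans retinol from a methanol stock. Trp emission 330 nm (excitation 280 nm), corrected for inner filtering. Kd from nonlinear fit over at least four independent measurements.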

[3] = molecular target: T2, S. cerevisiae PKC C1A ZiF domain (Saccharomyces cerevisiae, UniProt P24583); test: Retinol binding by trp fluorescence quench, Gst fusion protein
T2 sequence (P24583 414-461 limits assumed): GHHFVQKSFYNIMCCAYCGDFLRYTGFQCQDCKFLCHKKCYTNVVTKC

[4] = molecular target: Human PKCδ C1A ZiF domain (Homo sapiens, UniProt Q05655); test: Retinol binding by trp fluorescence quench, Gst fusion protein
Outline: as §1

[5] = molecular target: Human PKCδ C1B ZiF domain (Homo sapiens, UniProt Q05655); test: Retinol binding by trp fluorescence quench, Gst fusion protein
[6] = molecular target: Human PKCα C1A ZiF domain (Homo sapiens, UniProt P17252); test: Retinol binding by trp fluorescence quench, Gst fusion protein
Outline: as §1

[7] = molecular target: T3, S. cerevisiae PKC C1B ZiF domain (Saccharomyces cerevisiae, UniProt P24583); test: as above
T3 sequence (P24583 481-531 limits assumed): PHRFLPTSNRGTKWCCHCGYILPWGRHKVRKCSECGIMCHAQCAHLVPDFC
Outline: as §1

[8] = test system: cRaf/MAPK (ERK1 and 2 phosphorylation); test: Oxidative; format: cell-based; conditions: 3T3 cells, 2 μM retinol
[9] = molecular target: Gst-Raf ZiF (human cRaf-1 ZiF domain) (Homo sapiens, UniProt P04049); test: Retinol binding by fluorescence resonance energy transfer
Human PKCζ C1 ZiF domain = molecular target: T4, Human PKCζ C1 ZiF domain (Homo sapiens, UniProt Q05513); test: Retinol binding by trp fluorescence quench, Gst fusion protein
T4 sequence (Q05513 130-180 limits assumed): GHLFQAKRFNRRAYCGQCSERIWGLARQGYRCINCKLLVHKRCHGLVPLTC

[10] = molecular target: Human PKCα C1B ZiF domain (Homo sapiens, UniProt P17252); test: Retinol binding by trp fluorescence quench, Gst fusion protein
Outline: as §1

[11] = molecular target: T5, Human PKCμ C1A ZiF domain (Homo sapiens, UniProt Q15139); test: as above
T5 sequence (Q15139 146-196 limits assumed): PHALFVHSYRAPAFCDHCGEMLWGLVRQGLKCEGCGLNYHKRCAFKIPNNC
Outline: as §1

Human Vav C1 ZiF domain = molecular target: T6, Human Vav C1 ZiF domain (Homo sapiens, UniProt P15498); test: as above
T6 sequence (P15498 with tags, fused parts or gaps): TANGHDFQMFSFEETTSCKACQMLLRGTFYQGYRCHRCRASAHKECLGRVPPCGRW
Outline: as §1

PKCα = PKCα (Mus musculus, UniProt P20444); test: PKCα immunoprecipitation/kinase assay of H2O2-activated 3T3 cells; format: cell-based
Outline: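 3T3 cells retinol-depleted, some repleted 12 h with 2 μM retinol, then activated 10 min with graded H2O2 doses without staurosporine. Detergent lysates immunoprecipitated with PKCα antibody. Kinase activity measured in washed immunoprecipitates with H1 histone as substrate. Normalized data from six independent H2O2 titrations.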

MAPK (phospho-ERK) = test: Peroxide activation of endogenous MAPK in Jurkat cells, phospho-ERK Western blot; format: cell-based; conditions: 100 μM H2O2, different concentrations of retinol
Outline: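 Jurkat cells grown serum-free and retinol-free, then given varying retinol concentrations. Activated 15 min later for 10 min with 100 μM H2O2. Endogenous MAPK activity read as phospho-ERK on Western blots.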

[12] = molecular target: Drosophila PKC C1B ZiF domain (Drosophila melanogaster, UniProt P05130); test: Retinol binding by trp fluorescence quench, Gst fusion protein
Outline: as §1

[13] = molecular target: Drosophila PKC C1A ZiF domain (Drosophila melanogaster, UniProt P05130); test: as above
Outline: as §1

Chain of cRaf (P04049 whole entry): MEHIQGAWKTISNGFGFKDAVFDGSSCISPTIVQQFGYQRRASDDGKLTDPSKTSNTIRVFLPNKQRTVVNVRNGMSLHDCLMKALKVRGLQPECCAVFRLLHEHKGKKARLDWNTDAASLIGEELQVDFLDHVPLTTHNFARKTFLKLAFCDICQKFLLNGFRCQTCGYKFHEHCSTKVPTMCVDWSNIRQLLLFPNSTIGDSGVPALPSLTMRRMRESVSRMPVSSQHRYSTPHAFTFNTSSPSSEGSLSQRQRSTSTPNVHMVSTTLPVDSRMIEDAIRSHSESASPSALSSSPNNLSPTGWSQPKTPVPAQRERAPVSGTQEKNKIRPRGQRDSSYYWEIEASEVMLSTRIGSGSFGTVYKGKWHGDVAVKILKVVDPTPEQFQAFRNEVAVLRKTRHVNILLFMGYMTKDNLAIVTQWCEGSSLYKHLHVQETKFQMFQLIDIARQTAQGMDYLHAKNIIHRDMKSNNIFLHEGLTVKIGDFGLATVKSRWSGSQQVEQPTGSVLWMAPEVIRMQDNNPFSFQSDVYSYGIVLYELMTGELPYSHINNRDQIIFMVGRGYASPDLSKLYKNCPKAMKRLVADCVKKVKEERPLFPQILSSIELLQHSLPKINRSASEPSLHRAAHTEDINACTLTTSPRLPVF
Chain of Human PKCδ C1A ZiF domain (Q05655 159-209): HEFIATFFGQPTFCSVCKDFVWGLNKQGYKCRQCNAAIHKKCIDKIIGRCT
Chain of Human PKCδ C1B ZiF domain (Q05655 231-280): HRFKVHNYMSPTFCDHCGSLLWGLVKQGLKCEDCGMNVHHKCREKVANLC

With CC(C=CC=C(C)C(O)CO)=CC=C1C(C)=CCCC1(C)C (stereo not shown) [14HRR, 14-hydroxy-retro-retinol] the “Binding to native Gst-Raf4–256 (fluorescence quenching)” value ([1]; 1-μM protein solution, native protein) was “saturable binding”.

With CC(=O)N[C@@H](CS)C(=O)O [N-acetylcysteine] the “Effect on UVB-induced Raf activation” value (cRaf; N-acetylcysteine 1 mM) was “abolished the Raf activation”.

In the case of [2H]O[2H] [deuterated water], the “Effect on UVB-induced Raf activity” value (cRaf; addition of deuterated water) is reported as “distinct, though moderate, enhancement”.

CC1=C(/C=C/C(C)=C/C=C/C(C)=C/CO)C(C)(C)CCC1 [retinol, all-trans retinol] was tested, and the Kd [2] was 17.3 ± 4 nM, the “Augmentation of UVB-induced Raf kinase activity” value (cRaf; COS cells replenished with 2 μM retinol, UVB) was 2.2 ± 0.4 fold and the Kd [3] was 17.9 ± 5.1 nM. For the same molecule, the Kd [4] was 95.2 ± 1.3 nM, the Kd [5] was 67.3 ± 1.3 nM and the Kd ([1]; Binding constant, cRaf-1 amino acids 136–195, trp fluorescence quench, ± SE) was 22 ± 3.5 nM. For the same molecule, the Kd [6] was 20.7 ± 4 nM, the Kd [7] was > 500 nM and the “MAPK activity in retinol-repleted compared with retinol-deficient cultures” value ([8]; 300 μM H2O2, peak at 10–15 min, phosphorylated p42) was “two- to threefold higher”. The “MAPK activation by 5% FBS, retinol-sufficient vs retinol-deficient cultures” value ([8]; 5% FBS) was “no differences”, the Kd [9] was 25.8 nM and the FRET signal ([9]; truncated Gst-Raf Zif136–186 lacking trp 187) was “did not elicit a FRET signal”. For the same molecule, the Kd (Human PKCζ C1 ZiF domain) was 34.1 ± 6.7 nM, the Kd [10] was > 500 nM and the Kd [11] was 18.1 ± 8 nM. For the same molecule, the Kd (Human Vav C1 ZiF domain) was > 500 nM, the “Activation of PKC by phorbol ester” value (PKCα; 150 nM phorbol ester) was “not significantly enhanced” and the “Increase of PKCα kinase activity at maximum stimulation over unstimulated cells” value (PKCα; 3T3 cells, 200 μM H2O2, in the presence of 2 μM retinol, 6 experiments) was 20 fold. For the same molecule, the “Optimum dose for enhancement of PKCα activation” value (PKCα; data not shown) was 1 µM, the “Overall retinol enhancement effect on PKCα kinase activity” value (PKCα; presence vs absence of retinol, 200 μM H2O2) was 3 fold and the “Intrinsic PKC activation by retinol alone” value (PKCα; without H2O2) was “no intrinsic PKC activation”. The “Enhancement of MAPK activation by peroxide” value (MAPK (phospho-ERK)) was “dose-dependent enhancement”, the Kd [12] was > 500 nM and the Kd [13] was 18.5 ± 3.7 nM.

[N-]=[N+]=[N-].[Na+] [sodium azide] was tested, and the “Effect on UVB-induced Raf activation” value (cRaf; sodium azide 100 mM) was “abolished the Raf activation”.
